Laboratory results from ChEMBL document CHEMBL1132573, “Novel antitumor 2-cyanoaziridine-1-carboxamides” (J Med Chem, 1999).

What was measured:
[1] = Number of colony forming cells of human myeloma tumor showing sensitivity among the 3 colony forming cells tested in vitro at compound concentration of 0.1 uM; assay type: functional
Procedure, shortened: (§1)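 Fresh human tumor specimens from patients at the Arizona Cancer Center, run in the human tumor cloning (colony-forming) assay by a standard protocol. Read-out was [3H]thymine uptake by tumor-colony-forming cells.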

[2] = Number of colony forming cells of human ovary tumor showing sensitivity among the 12 colony forming cells tested in vitro at compound concentration of 0.1 uM; assay type: functional, Female gonad; procedure, shortened: as §1
MCF7 [3] = assay: Inhibition of cell growth in (MCF7 breast) dox cell line; assay type: functional, cell-based; settings: Homo sapiens
[4] = Number of colony forming cells of human myeloma tumor showing sensitivity among the 3 colony forming cells tested in vitro at compound concentration of 10 uM; assay type: functional; procedure, shortened: as §1
[5] = Number of colony forming cells of human gynecologic tumor showing sensitivity among the 4 colony forming cells tested in vitro at compound concentration of 10 uM; assay type: functional; procedure, shortened: as §1
[6] = Number of colony forming cells of human melanoma tumor showing sensitivity among the 5 colony forming cells tested in vitro at compound concentration of 0.1 uM; assay type: functional; procedure, shortened: as §1
[7] = Number of colony forming cells of human melanoma tumor showing sensitivity among the 10 colony forming cells tested in vitro at compound concentration of 1.0 uM; assay type: functional; procedure, shortened: as §1
[8] = Number of colony forming cells of human sarcoma tumor showing sensitivity among the 2 colony forming cells tested in vitro at compound concentration of 0.1 uM; assay type: functional
Procedure, shortened: (§2)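 Fresh human tumor specimens, obtained from patients at the Arizona Cancer Center, were tested as tumor-colony-forming cells in the human tumor cloning assay. Sensitivity was scored as a 50% or greater decrease in […] uptake by treated colony-forming cells relative to untreated control colony-forming cells. The value is the count of sensitive specimens among those tested.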

[9] = Number of colony forming cells of human lung tumor showing sensitivity among the 2 colony forming cells tested in vitro at compound concentration of 0.1 uM; assay type: functional; procedure, shortened: as §1
[10] = Number of colony forming cells of human stomach tumor showing sensitivity among the 1 colony forming cells tested in vitro at compound concentration of 10 uM; assay type: functional; procedure, shortened: as §2
Breast carcinoma cell [11] = assay: Number of colony forming cells of human breast tumor showing sensitivity among the 4 colony forming cells tested in vitro at compound concentration of 10 uM; assay type: functional; procedure, shortened: as §1
MCF7 [12] = assay: Inhibition of cell growth in (MCF7 breast) mitox cell line; assay type: functional, cell-based; settings: Homo sapiens
[13] = Number of colony forming cells of human gynecologic tumor showing sensitivity among the 4 colony forming cells tested in vitro at compound concentration of 1.0 uM; assay type: functional; procedure, shortened: as §1
[14] = Number of colony forming cells of human sarcoma tumor showing sensitivity among the 8 colony forming cells tested in vitro at compound concentration of 1.0 uM; assay type: functional; procedure, shortened: as §2
Breast carcinoma cell [15] = assay: Number of colony forming cells of human breast tumor showing sensitivity among the 4 colony forming cells tested in vitro at compound concentration of 0.1 uM; assay type: functional; procedure, shortened: as §1
A549 = assay: Inhibition of cell growth in (A-549) lung cell line; assay type: functional, cell-based; settings: Homo sapiens
[16] = Number of colony forming cells of human myeloma tumor showing sensitivity among the 3 colony forming cells tested in vitro at compound concentration of 1.0 uM; assay type: functional; procedure, shortened: as §1
WiDr [17] = assay: Inhibition of cell growth in drug resistant WiDr colon cell line; assay type: functional, cell-based; settings: Homo sapiens
RPMI-8226 = assay: Inhibition of cell growth in drug sensitive 8226 myeloma cell line; assay type: functional, cell-based; settings: Homo sapiens
[18] = Number of colony forming cells of human stomach tumor showing sensitivity among the 1 colony forming cells tested in vitro at compound concentration of 1.0 uM; assay type: functional; procedure, shortened: as §2
[19] = Number of colony forming cells of human ovary tumor showing sensitivity among the 12 colony forming cells tested in vitro at compound concentration of 10 uM; assay type: functional, Female gonad; procedure, shortened: as §1
[20] = Number of colony forming cells of human sarcoma tumor showing sensitivity among the 8 colony forming cells tested in vitro at compound concentration of 10 uM; assay type: functional; procedure, shortened: as §2
[21] = Number of colony forming cells of human ovary tumor showing sensitivity among the 11 colony forming cells tested in vitro at compound concentration of 1.0 uM; assay type: functional, Female gonad; procedure, shortened: as §1
MCF7 [22] = assay: Inhibition of cell growth in drug sensitive MCF-7 breast cell line; assay type: functional, cell-based; settings: Homo sapiens
[23] = Number of colony forming cells of human lung tumor showing sensitivity among the 2 colony forming cells tested in vitro at compound concentration of 1.0 uM; assay type: functional; procedure, shortened: as §1
WiDr [24] = assay: Inhibition of cell growth in drug sensitive WiDr colon cell line; assay type: functional, cell-based; settings: Homo sapiens
Breast carcinoma cell [25] = assay: Number of colony forming cells of human breast tumor showing sensitivity among the 4 colony forming cells tested in vitro at compound concentration of 1.0 uM; assay type: functional; procedure, shortened: as §1
[26] = Number of colony forming cells of human lung tumor showing sensitivity among the 2 colony forming cells tested in vitro at compound concentration of 10 uM; assay type: functional; procedure, shortened: as §1
[27] = Number of colony forming cells of human melanoma tumor showing sensitivity among the 10 colony forming cells tested in vitro at compound concentration of 10 uM; assay type: functional; procedure, shortened: as §1
[28] = Number of colony forming cells of human gynecologic tumor showing sensitivity among the 4 colony forming cells tested in vitro at compound concentration of 0.1 uM; assay type: functional; procedure, shortened: as §1
[29] = Number of colony forming cells of human stomach tumor showing sensitivity among the 1 colony forming cells tested in vitro at compound concentration of 0.1 uM; assay type: functional; procedure, shortened: as §2

N=C1NC(=O)N2CC12 (stereo unspecified) [IMEXON]
Sensitivity [1]: 3
Sensitivity [2]: 4
IC50 (MCF7 [3]): > 18 µM
Sensitivity [4]: 3
Sensitivity [5]: 1
Sensitivity [6]: 3
Sensitivity [7]: 4
Sensitivity [8]: 0
Sensitivity [9]: 0
Sensitivity [10]: 1
Sensitivity (Breast carcinoma cell [11]): 3
IC50 (MCF7 [12]): > 18 µM
Sensitivity [13]: 0
Sensitivity [14]: 2
Sensitivity (Breast carcinoma cell [15]): 0
IC50 (A549): > 72 µM
Sensitivity [16]: 3
IC50 (WiDr [17]): > 72 µM
IC50 (RPMI-8226): 17 µM
Sensitivity [18]: 0
Sensitivity [19]: 8
Sensitivity [20]: 5
Sensitivity [21]: 3
IC50 (MCF7 [22]): > 18 µM
Sensitivity [23]: 0
IC50 (WiDr [24]): > 72 µM
Sensitivity (Breast carcinoma cell [25]): 2
Sensitivity [26]: 2
Sensitivity [27]: 8
Sensitivity [28]: 0
Sensitivity [29]: 0
